Bioassay records (PubChem)
SENP8 block-1 = inhibitors of human SENP8 protease | inhibition, % at 10 µM | Q96LD8 | AID 2540 | purified SENP8, Z-RLRGG-aminoluciferin cleavage, luminescence | actives 1.2% (n = 330,000); in the data active means inhibition above about 50%
SENP6 block = SENP6 protease inhibition | Q9GZR1 | Recombinant SENP6 catalytic domain, aminoluciferin luminescence | inhibition, % at 10 µM | actives 1.8% (n = 330,000) | AID 2599;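 active means inhibition above about 50% at the single tested dose, limit read from the data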;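 further: plate controls were DMSO wells with enzyme for no effect and DMSO wells lacking enzyme for full effect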
Target sequence (Q9GZR1 628-1112 limits assumed): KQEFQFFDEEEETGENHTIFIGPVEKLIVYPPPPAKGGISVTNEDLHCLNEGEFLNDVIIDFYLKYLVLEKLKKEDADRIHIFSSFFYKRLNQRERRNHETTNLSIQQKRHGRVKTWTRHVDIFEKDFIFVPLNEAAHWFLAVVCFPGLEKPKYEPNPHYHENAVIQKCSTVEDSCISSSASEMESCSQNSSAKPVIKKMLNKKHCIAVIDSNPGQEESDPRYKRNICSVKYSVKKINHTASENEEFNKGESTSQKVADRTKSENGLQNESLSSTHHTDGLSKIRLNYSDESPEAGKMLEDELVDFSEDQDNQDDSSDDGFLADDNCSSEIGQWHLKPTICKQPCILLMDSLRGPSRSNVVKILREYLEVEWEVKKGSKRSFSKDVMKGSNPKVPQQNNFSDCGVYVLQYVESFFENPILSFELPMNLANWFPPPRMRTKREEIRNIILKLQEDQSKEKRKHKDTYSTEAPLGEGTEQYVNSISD
SENP8 block-2 = SENP8 (human) protease inhibition | recombinant SENP8, Nedd8 substrate fluorescence | inhibition, % at 20 µM | actives 0.64% (n = 360,000); in the data active means inhibition mostly above about 40%, no sharp cut-off; inactive means mostly below about 27%
Apaf1 inhib = inhibitors of human Apaf-1 apoptosome | reconstituted apoptosome caspase-3 activity, DEVD-Rh110 fluorescence | inhibition, % at 20 µM | actives 0.71% (n = 330,000); active means inhibition of at least 40% at 20 µM;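 further: plate controls were DMSO wells for no effect and DEVD-CHO caspase inhibitor wells for full effect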
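Medium: Hepes buffer, pH 7.5 / System: biochemical Apaf-1 apoptosome reconstitution / Measured by: Rh110 fluorescence, excitation 480 nm, emission 540 nm / Times: compound with Apaf-1, dATP, procaspase-3 30 min, then 50 min reaction, room temperature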
SENP1 inh = SENP1 (human) catalytic domain inhibition; recombinant SENP1 catalytic domain, CyPet-SUMO1-YPet FRET cleavage; inhibition, % at 10 µM; actives 0.21% (n = 360,000);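 active means inhibition at least 30% at 10 µM, raw YFP signal under a set limit, fluorescence ratio 0.5 to 1.5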;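 further: 0% = enzyme with DMSO and 100% = no enzyme wells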
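material = recombinant human SENP1 catalytic domain, His6-tagged | quantity = 20 pM enzyme | reagent = 25 nM SUMO1 FRET substrate | compound dosing = 10 µM single point, 0.5% DMSO | timing = 50 min enzyme reaction, room temperature, light-protected | detection = FRET, CFP and YFP emission | control set = no-enzyme low, enzyme-DMSO high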
SENP7 inh = inhibitors of human SENP7 protease; Q9BQF6; recombinant SENP7, Z-RLRGG-aminoluciferin luminescence, 40 min; inhibition, % at 5 µM; actives 1.5% (n = 330,000);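 active means inhibition above about 50% at the single test dose, limit read from the data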;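 further: plate controls were DMSO with enzyme for no effect and no enzyme buffer wells for full effect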
SENP8 conf = confirmation of human SENP8 protease inhibitors | AID 488912 | actives 40% (n = 6,200) | Recombinant SENP8, Z-RLRGG-aminoluciferin luminescence, 60 min | shares compounds with SENP7 inh | inhibition, % at 12.5 µM;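 active means mean inhibition across replicates above about 50%, limit read from the data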
SENP6 conf = confirmation of human SENP6 protease inhibitors. inhibition, % at 12.5 µM. AID 488915. actives 58% (n = 6,200). recombinant SENP6, Z-RLRGG-aminoluciferin luminescence. shares compounds with SENP7 inh
SENP7 confirm = human SENP7 inhibition, confirmed; shares compounds with SENP7 inh; recombinant SENP7, Z-RLRGG-aminoluciferin luminescence, 40 min; inhibition, % at 12.5 µM; actives 69% (n = 6,200)
Casp3 select = selectivity test for SENP inhibitors: human caspase-3 inhibition | shares compounds with SENP7 inh | purified caspase-3, Z-DEVD-aminoluciferin luminescence, 60 min | inhibition, % at 12.5 µM | actives 60% (n = 6,200);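 active means mean inhibition above about 50%, limit read from the data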;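 further: plate controls were enzyme with DMSO for no effect and wells without caspase-3 for full effect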
SENP luc ctr = counter-screen for SENP inhibitors: luminescence interference; actives 39% (n = 6,200); Pre-incubated SENP8/Z-RLRGG-aminoluciferin, luciferase luminescence interference; shares compounds with SENP7 inh; inhibition, % at 12.5 µM;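 active means mean inhibition above about 50% when retested at one dose, limit read from the data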;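 further: plate controls were DMSO wells with completed reaction for no effect and substrate without enzyme for full effect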
* = called active by the depositor; / = no result given. An excerpt weighted towards active compounds, which were near 2.9% of everything screened.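 How the source made its calls, unless noted: active means mean inhibition above about 50% in the one-dose retest (limit read from the data); inactive means the rest.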

SMILES | SENP8 block-1 | SENP6 block | SENP8 block-2 | Apaf1 inhib | SENP1 inh | SENP7 inh | SENP8 conf | SENP6 conf | SENP7 confirm | Casp3 select | SENP luc ctr
COc1cc(NS(=O)(=O)c2ccc(NC(=O)/C(=C/c3ccccc3Cl)NC(=O)c3ccccc3)cc2)nc(OC)n1 | 3 | 64* | 17 | 12 | -2 | 4 | -20 | -17 | -3 | -7 | -5
Cc1ccc(C2=C/C(=C/c3cccs3)C(=O)O2)cc1 | 34 | 74* | 10 | -8 | -41 | 71* | -10 | -2 | 5 | 19 | 4
C/C(=N/OC(=O)c1ccccc1)c1oc(C)nc1C | 48 | 62* | 20 | -19 | 3 | 78* | 67* | 67* | 90* | 87* | 52*
O=C(O)COc1ccccc1/C=N/NC(=O)CSc1nnc(SCc2cccc3ccccc23)s1 | 27 | -11 | 16 | 0 | 1 | 1 | / | / | / | / | /
CN(C)c1ccc(C=NN2C(=O)CSC2=S)c(Cl)c1 | / | / | -118 | / | -34 | / | / | / | / | / | /
O=C(Nc1nc2ccsc2c(=O)s1)c1ccc(F)cc1 | 94* | 96* | -83 | -11 | -33 | 100* | 37 | 93* | 47 | 56* | 18
CC(=O)Nc1nc2c(F)cccc2s1 | 3 | -4 | -2 | -1 | 1 | 0 | / | / | / | / | /
COc1ccc(-c2cc(C(=O)Nc3ccccc3F)on2)cc1 | 11 | 35 | -1 | -3 | 2 | 70* | 22 | 16 | 13 | 16 | 1
COc1ccc2cc(Br)ccc2c1CC(=O)NCCCN1CCOCC1 | -3 | -7 | 16 | 6 | 1 | 4 | / | / | / | / | /
Cc1c(C(=O)Nc2cccc([N+](=O)[O-])c2)csc1-c1ccccc1 | 2 | 72* | 25 | 21 | 1 | 97* | 32 | 27 | 45 | 76* | 52*
O=c1c2ccccc2cnn1-c1ccc(Cl)cc1 | 34 | 59* | -4 | 3 | 4 | 57* | 23 | 62* | 73* | 79* | 33
C(#Cc1ccc2c(c1)COc1c3ccccc3nn1-2)c1ccccc1 | 74* | 76* | -84 | 0 | -21 | 61* | 26 | 31 | 57* | 41 | 49
O=C1C2C3C=CC(CC3)C2C(=O)N1/N=C/c1ccc(O)cc1 (centres undefined) | -6 | -22 | 8 | -10 | 1 | 2 | / | / | / | / | /
Cc1noc(/C=C/c2nn(C)cc2Cl)c1[N+](=O)[O-] | -3 | -13 | 16 | 14 | 2 | -10 | / | / | / | / | /
CCOC(=O)c1cnc2ccc(OCC)cc2c1NCCCN1CCOCC1 | 5 | 12 | -303 | 0 | -2 | 0 | / | / | / | / | /
Cc1[nH][nH]c(=O)c1C | 6 | 6 | 8 | -7 | 3 | 7 | / | / | / | / | /
O=C(O)c1cc(N/N=C/C(Cl)=C/c2ccccc2)ccc1Cl | 96* | 88* | -36 | -21 | -33 | 89* | 98* | 99* | 101* | 38 | 97*
Cc1nc2[nH]c(=S)[nH]c2c(=O)[nH]1 | / | / | -11 | / | -3 | / | / | / | / | / | /
CC(=O)c1ccc(COC(=O)c2cc3ccccc3oc2=O)cc1 | -13 | 4 | -101 | 2 | -6 | 13 | / | / | / | / | /
COC(=O)c1ccc2c(c1)C(=O)/C(=C/c1ccc(O)cc1)O2 | / | / | -300 | / | -26 | / | / | / | / | / | /
